Test results: ChEMBL document CHEMBL1123198, “Stereoselective syntheses of the trans-decahydroquinoline-5-carboxylic acid epimers. Diastereomeric zwitterionic probes of gamma-aminobutyric acid related biological properties in vitro and in vivo” (1986)

What was measured:
Rattus norvegicus = species on record: Rattus norvegicus; experiment: Cyclic AMP accumulation in Rat brain cerebral cortical slices by the compound, activity expressed as % conversion; format: functional
Outline: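 Rat cerebral cortical slices were used for cAMP accumulation. cAMP was isolated by double-column chromatography. Values are means of two experiments, each run in duplicate.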

Mus musculus [1] = experiment: Convulsant effect on ICV administration in mice at 100microg, 5/5 mice affected; format: functional
Outline: (§1)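 Mice under halothane anaesthesia got a 4 µL injection into the left ventricle at 25, 50 or 100 µg, with saline controls. Mice sat in a 1-L beaker and were watched for seizures from 2 min after injection, and for behaviour over 40 min. A seizure counted when tonic-clonic convulsions occurred and the mouse fell on its flank. Read-out: mice convulsing/mice tested, and seizure duration in min (mean ± SEM).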

Mus musculus [2] = experiment: Convulsant effect on ICV administration in mice at 25microg, 0/5 mice affected; format: functional; outline: as §1
[3] = biological target: T1, GABA-A receptor; anion channel (Rattus norvegicus) (UniProt O09028+P15431+P18506+P18508+P19969+P20236+P23574+P23576+P28471+P28473+P30191+P62813+P63079+P63138+Q91ZM7+Q9ES14); experiment: Displacement of [3H]-GABA from Gamma-aminobutyric acid A receptor in rat brain membranes; format: cell membranes; set-up: concentration or dose not given beside the values
Outline: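 GABA-A binding used [3H]GABA as ligand, with nonspecific binding taken in 1 mM unlabelled GABA. Values are means of three experiments, each in duplicate; standard error of the means was below 10%.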

[4] = biological target: T1, GABA-A receptor; anion channel (Rattus norvegicus); experiment: Displacement of [35S]TBPS from GABA-A receptor of rat brain membranes; format: cell membranes; set-up: concentration or dose not given beside the values; details: Membrane
Outline: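 [35S]TBPS binding assay with nonspecific binding defined by 10 µM unlabelled TBPS. Values are means of two experiments, each in duplicate.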

Mus musculus [5] = experiment: Reversal of convulsant effect by Diazepam pretreatment (2 mg/kg) at 100 ug ICV dose, 4/4 mice affected; format: functional
Mus musculus [6] = experiment: Convulsant effect on ICV administration in mice at 50 ug; format: functional; outline: as §1
Mus musculus [7] = experiment: Reversal of convulsant effect by Diazepam pretreatment (5 mg/kg) at 100 ug ICV dose, 5/5 mice affected; format: functional
Mus musculus [8] = experiment: Convulsant effect on ICV administration in mice at 50microg, 1/6 mice affected; format: functional; outline: as §1
Mus musculus [9] = experiment: Reversal of convulsant effect by Diazepam pretreatment (10 mg/kg) at 100 ug ICV dose, 0/6 mice affected; format: functional
[10] = biological target: GABA B receptor (Rattus norvegicus) (UniProt Q9Z0U4+O88871); experiment: Displacement of [3H]-GABA from Gamma-aminobutyric acid type B receptor in rat brain membranes; format: cell membranes; set-up: concentration or dose not given beside the values
Outline: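 GABA-B binding: rat brain membranes were incubated with [3H]GABA plus 40 µM isoguvacine to block GABA-A sites. Nonspecific binding was defined with 100 µM baclofen. Values are means of three experiments, each in duplicate; standard errors were below 20%.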

Mus musculus [11] = experiment: Convulsant effect on ICV administration in mice at 100 ug; format: functional; outline: as §1
[12] = biological target: T1, GABA-A receptor; anion channel (Rattus norvegicus); experiment: Displacement of [3H]diazepam binding in rat brain membranes; format: cell membranes; set-up: unit not given here
Outline: (§2)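 [3H]Diazepam binding, alone and GABA-activated, was measured in brain membranes. Nonspecific binding was taken with 1 µM unlabelled diazepam. Values are means of two experiments, each in duplicate.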

Mus musculus [13] = species on record: Mus musculus; experiment: Reversal of convulsant effect by Diazepam pretreatment at 100 ug ICV dose, 5/5 mice affected; format: functional
[14] = biological target: GABA transporter (Rattus norvegicus) (UniProt P31647+P23978+P31646+P48056); experiment: Inhibition of [3H]GABA uptake from rat brain membranes; format: functional, cell membranes; details: Membrane, concentration not given here
Chain of GABA transporter (Rattus norvegicus) (P31646 whole entry, looked up): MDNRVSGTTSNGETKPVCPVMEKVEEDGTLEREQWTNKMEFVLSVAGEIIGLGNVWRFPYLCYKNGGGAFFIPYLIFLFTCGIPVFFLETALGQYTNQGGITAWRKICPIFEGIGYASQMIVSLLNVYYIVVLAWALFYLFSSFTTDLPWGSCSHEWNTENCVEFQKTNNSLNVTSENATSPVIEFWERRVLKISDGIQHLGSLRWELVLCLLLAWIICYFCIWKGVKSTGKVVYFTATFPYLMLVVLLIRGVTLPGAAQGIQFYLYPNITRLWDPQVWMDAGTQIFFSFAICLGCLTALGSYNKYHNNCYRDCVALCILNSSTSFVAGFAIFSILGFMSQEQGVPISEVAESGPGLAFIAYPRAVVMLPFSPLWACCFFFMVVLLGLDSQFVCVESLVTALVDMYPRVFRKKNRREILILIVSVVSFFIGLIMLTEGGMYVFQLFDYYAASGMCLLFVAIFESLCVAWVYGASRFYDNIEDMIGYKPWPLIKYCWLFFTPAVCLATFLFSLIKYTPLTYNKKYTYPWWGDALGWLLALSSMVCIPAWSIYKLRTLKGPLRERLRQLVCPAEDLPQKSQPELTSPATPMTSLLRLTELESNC
Chain of GABA transporter (Rattus norvegicus) (P31647 whole entry, looked up): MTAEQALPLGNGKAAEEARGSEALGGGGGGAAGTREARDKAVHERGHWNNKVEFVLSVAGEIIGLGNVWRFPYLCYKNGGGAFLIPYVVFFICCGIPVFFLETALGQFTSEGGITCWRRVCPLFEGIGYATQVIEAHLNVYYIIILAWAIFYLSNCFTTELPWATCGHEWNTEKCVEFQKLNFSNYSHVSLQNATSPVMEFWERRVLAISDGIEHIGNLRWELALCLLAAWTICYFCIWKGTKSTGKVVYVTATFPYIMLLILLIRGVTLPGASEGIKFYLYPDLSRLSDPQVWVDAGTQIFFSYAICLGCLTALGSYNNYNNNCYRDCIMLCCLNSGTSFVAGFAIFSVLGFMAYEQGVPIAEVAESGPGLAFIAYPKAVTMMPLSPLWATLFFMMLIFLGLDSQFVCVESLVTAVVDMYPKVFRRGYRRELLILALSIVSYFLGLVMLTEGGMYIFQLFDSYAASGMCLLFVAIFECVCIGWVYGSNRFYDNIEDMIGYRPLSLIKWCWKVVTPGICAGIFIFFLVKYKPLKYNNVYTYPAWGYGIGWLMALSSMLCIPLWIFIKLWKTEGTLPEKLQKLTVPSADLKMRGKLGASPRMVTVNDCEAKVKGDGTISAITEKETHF
Chain of GABA transporter (Rattus norvegicus) (P48056 whole entry, looked up): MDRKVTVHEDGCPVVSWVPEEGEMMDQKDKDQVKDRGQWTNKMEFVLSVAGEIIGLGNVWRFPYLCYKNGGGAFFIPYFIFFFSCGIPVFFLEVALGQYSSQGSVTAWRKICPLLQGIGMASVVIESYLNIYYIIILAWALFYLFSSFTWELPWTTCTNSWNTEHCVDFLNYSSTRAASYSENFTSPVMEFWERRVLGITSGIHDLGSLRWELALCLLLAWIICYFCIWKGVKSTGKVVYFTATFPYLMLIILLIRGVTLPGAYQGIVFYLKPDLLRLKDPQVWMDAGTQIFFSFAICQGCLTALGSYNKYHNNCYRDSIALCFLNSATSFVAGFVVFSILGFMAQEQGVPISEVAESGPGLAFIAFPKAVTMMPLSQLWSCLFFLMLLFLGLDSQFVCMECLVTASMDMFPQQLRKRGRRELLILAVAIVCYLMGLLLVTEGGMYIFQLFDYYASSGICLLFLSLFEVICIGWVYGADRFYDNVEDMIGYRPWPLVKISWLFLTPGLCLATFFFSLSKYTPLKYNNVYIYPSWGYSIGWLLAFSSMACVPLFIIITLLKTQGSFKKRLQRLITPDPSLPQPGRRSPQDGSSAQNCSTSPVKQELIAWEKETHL
Outline: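 High-affinity [3H]GABA uptake was measured into rat brain synaptosomes. Values are means of two experiments.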

[15] = biological target: T1, GABA-A receptor; anion channel (Rattus norvegicus); experiment: Displacement of GABA activated [3H]diazepam binding in rat brain membranes; format: cell membranes; outline: as §2
[16] = biological target: T1, GABA-A receptor; anion channel (Rattus norvegicus); details: Brain, Brain membranes
[17] = biological target: T1, GABA-A receptor; anion channel (Rattus norvegicus); details: Brain, Brain membranes; remark: listed apart in the source
[18] = biological target: T1, GABA-A receptor; anion channel (Rattus norvegicus); experiment: Displacement of [3H]diazepam binding to rat brain membranes at 100 uM concentration; format: cell membranes; details: Membrane; outline: as §2
[19] = biological target: T1, GABA-A receptor; anion channel (Rattus norvegicus); experiment: Displacement of GABA activated [3H]diazepam binding in rat brain membranes at 100 uM; format: cell membranes; outline: as §2
Mus musculus [20] = experiment: Reversal of convulsant effect by Diazepam pretreatment (2 mg/kg) at 100 ug ICV dose, 5/5 mice affected; format: functional
Mus musculus [21] = experiment: Reversal of convulsant effect by Diazepam pretreatment (5 mg/kg) at 100 ug ICV dose, 4/4 mice affected; format: functional
Mus musculus [22] = experiment: Reversal of convulsant effect by Diazepam pretreatment (10 mg/kg) at 100 ug ICV dose, 0/5 mice affected; format: functional
Mus musculus [23] = experiment: Convulsant effect on ICV administration in mice at 50microg, 5/5 mice affected; format: functional; outline: as §1

Question: Which Conversion (Rattus norvegicus) does the source give for `CC(C)NCC(O)c1ccc(O)c(O)c1.O=C(O)C1CCCC2NCCCC21` (stereo not given) here?
Answer: The Conversion was 0.84%.

Question: How did the Conversion (Rattus norvegicus) turn out when `CC(C)NCC(O)c1ccc(O)c(O)c1.NCC(CC(=O)O)c1ccc(Cl)cc1` (stereo not given) was run?
Answer: The Conversion was 2.56%.

Question: Which Conversion (Rattus norvegicus) does the source give for `CC(C)NCC(O)c1ccc(O)c(O)c1.NCC(CC(=O)O)c1ccc(Cl)cc1.O=C(O)[C@@H]1CCCC2NCCCC21` (stereo in doubt; form 1) here?
Answer: Its Conversion is 2.59%.

Question: How did the Conversion (Rattus norvegicus) turn out when `CC(C)NCC(O)c1ccc(O)c(O)c1.O=C(O)[C@@H]1CCCC2NCCCC21` (stereo in doubt; form 2) was run?
Answer: Its Conversion is 0.86%.

Question: With `CC(C)NCC(O)c1ccc(O)c(O)c1.NCC(CC(=O)O)c1ccc(Cl)cc1.O=C(O)[C@@H]1CCCC2NCCCC21` (stereo in doubt; form 3) as the compound, how does the Conversion (Rattus norvegicus) read?
Answer: The Conversion was 2.81%.

Question: Which results are given for `O=C(O)C1CCCC2NCCCC21` (trans isomer)?
Answer: Tonic-clonic seizure (Mus musculus [1]): 5; Tonic-clonic seizure (Mus musculus [2]): 0; Displacement [3]: 43%; Displacement [4]: < 5%; Tonic-clonic seizure (Mus musculus [5]): 4; Duration of seizure (Mus musculus [6]): 0.8 min; Tonic-clonic seizure (Mus musculus [7]): 5; Tonic-clonic seizure (Mus musculus [8]): 1; Tonic-clonic seizure (Mus musculus [9]): 0; Displacement [10]: 38%; Duration of seizure (Mus musculus [11]): 11.7 min; Binding affinity (spec bound mg-1) [12]: 35; Tonic-clonic seizure (Mus musculus [13]): 5; inhibition [14]: < 5%; Binding affinity (spec bound mg-1) [15]: 65.5

Question: Which results are given for `NCCCC(=O)O`?
Answer: Displacement [3]: 100%; Binding affinity (spec bound mg-1) [16]: 55.4; Displacement [10]: 100%

Question: With `C=C(C)[C@@H]1[C@H]2OC(=O)[C@@H]1[C@]1(O)C[C@H]3O[C@]34C(=O)O[C@H]2[C@]14C` as the compound, how does the Displacement [4] read?
Answer: The Displacement was 90%.

Question: With `CC(C)NCC(O)c1ccc(O)c(O)c1.O=C(O)[C@@H]1CCCC2NCCCC21` (stereo in doubt; form 5) as the compound, how does the Conversion (Rattus norvegicus) read?
Answer: Its Conversion is 0.8%.

Question: With `CC(C)NCC(O)c1ccc(O)c(O)c1.O=C(O)[C@@H]1CCCC2NCCCC21` (stereo not given) as the compound, how does the Binding affinity (spec bound mg-1) [17] read?
Answer: Its Binding affinity (spec bound mg-1) is 0.91.

Question: `O=C(O)[C@@H]1CCCC2NCCCC21` (stereo in doubt; form 1) was tested. Which Displacement [3] did it give?
Answer: The Displacement was < 10%.

Question: And the Displacement [4]?
Answer: Its Displacement is < 5%.

Question: What about the Binding affinity (spec bound mg-1) [18] of the same compound?
Answer: Its Binding affinity (spec bound mg-1) is 31.9.

Question: And the Displacement [10]?
Answer: Its Displacement is < 10%.

Question: What about the Binding affinity (spec bound mg-1) [19] of the same compound?
Answer: Its Binding affinity (spec bound mg-1) is 55.3.

Question: What about the inhibition [14] of the same compound?
Answer: The inhibition was < 5%.

Question: `O=C(O)[C@@H]1CCCC2NCCCC21` (stereo in doubt; form 2) was tested. Which Displacement [3] did it give?
Answer: Its Displacement is < 10%.

Question: What about the Displacement [4] of the same compound?
Answer: The Displacement was < 5%.

Question: What about the Displacement [10] of the same compound?
Answer: Its Displacement is < 10%.

Question: And the Binding affinity (spec bound mg-1) [12]?
Answer: Its Binding affinity (spec bound mg-1) is 32.

Question: What about the inhibition [14] of the same compound?
Answer: The inhibition was 15%.

Question: And the Binding affinity (spec bound mg-1) [15]?
Answer: The Binding affinity (spec bound mg-1) was 59.4.

Question: How did the Binding affinity (spec bound mg-1) [12] turn out when `CN1C(=O)CN=C(c2ccccc2)c2cc(Cl)ccc21` was run?
Answer: Its Binding affinity (spec bound mg-1) is 29.3.

Question: With `O=C(O)[C@@H]1CCCC2NCCCC21` (stereo in doubt; 3) [listing 1 of 2 here] as the compound, how does the Tonic-clonic seizure (Mus musculus [20]) read?
Answer: The Tonic-clonic seizure was 5.

Question: And the Tonic-clonic seizure (Mus musculus [1])?
Answer: The Tonic-clonic seizure was 5.

Question: What about the Tonic-clonic seizure (Mus musculus [2]) of the same compound?
Answer: The Tonic-clonic seizure was 0.

Question: What about the Duration of seizure (Mus musculus [6]) of the same compound?
Answer: The Duration of seizure was 9.5 min.

Question: What about the Duration of seizure (Mus musculus [11]) of the same compound?
Answer: The Duration of seizure was 26.5 min.

Question: And the Tonic-clonic seizure (Mus musculus [21])?
Answer: The Tonic-clonic seizure was 4.

Question: What about the Tonic-clonic seizure (Mus musculus [13]) of the same compound?
Answer: The Tonic-clonic seizure was 5.

Question: And the Tonic-clonic seizure (Mus musculus [22])?
Answer: Its Tonic-clonic seizure is 0.

Question: What about the Tonic-clonic seizure (Mus musculus [23]) of the same compound?
Answer: Its Tonic-clonic seizure is 5.

Question: Which results are given for `O=C(O)[C@@H]1CCCC2NCCCC21` (stereo in doubt; 3) [listing 2 of 2 here]?
Answer: Displacement [3]: < 10%; Displacement [4]: < 5%; Displacement [10]: < 10%; Binding affinity (spec bound mg-1) [12]: 28.8; inhibition [14]: < 5%; Binding affinity (spec bound mg-1) [15]: 59.1

Question: How did the Conversion (Rattus norvegicus) turn out when `CC(C)NCC(O)c1ccc(O)c(O)c1.NCC(CC(=O)O)c1ccc(Cl)cc1.O=C(O)C1CCCC2NCCCC21` (stereo not given) was run?
Answer: The Conversion was 2.65%.

Question: For `NCC(CC(=O)O)c1ccc(Cl)cc1` (stereo not given) [BACLOFEN], which Displacement [3] is on record?
Answer: The Displacement was 15%.

Question: And the Conversion (Rattus norvegicus)?
Answer: The Conversion was 0.2%.

Question: And the Displacement [10]?
Answer: Its Displacement is 100%.

Question: Which Conversion (Rattus norvegicus) does the source give for `CC(C)NCC(O)c1ccc(O)c(O)c1.NCC(CC(=O)O)c1ccc(Cl)cc1.O=C(O)[C@@H]1CCCC2NCCCC21` (stereo in doubt; form 4) here?
Answer: The Conversion was 2.63%.

Question: With `CC(C)NCC(O)c1ccc(O)c(O)c1` (stereo not given) [ISOPROTERENOL] as the compound, how does the Conversion (Rattus norvegicus) read?
Answer: Its Conversion is 0.84%.
